The values below come from ChEMBL document CHEMBL1142944, “Synthesis and biological evaluation of selective aromatase expression regulators in breast cancer cells” (J Med Chem, 2007).

Active and inactive are the calls of the source. No cut-off for these calls is given here.

For test [1], the system named is SK-BR-3. Description: Induction of apoptosis in SK-BR-3 cells at 5 uM. It is filed as functional, cell-based. The following applies: Homo sapiens. In outline:
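Cells plated at 0.5 × 10⁴ to 1 × 10⁴ per well in custom medium and left to adhere overnight. Treated 24 h at 5 µM in defined medium, triplicate. After fixation, DNA in apoptotic cells denatured by formamide plus heat. Single-stranded DNA detected by monoclonal antibody ELISA with ABTS, absorbance at 405 nm.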

In test [2] the test system is SK-BR-3. Description: Decrease in CYP19 gene expression in SK-BR-3 cells at 5 uM. Type of test: functional, cell-based. The settings on record: Homo sapiens. An outline of the steps: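 SK-BR-3 cells grown to subconfluency, switched to defined DMEM/F12 medium (human albumin, transferrin, insulin), then exposed 24 h at 5 µM. Total RNA by TRIzol, DNase I-treated, reverse-transcribed with random hexamers (Superscript II, 42 °C 50 min). Taqman real-time PCR with 600 nM CYP19 primers, 50 cycles. CYP19 normalized to 18S rRNA, n = 9, unpaired t test vs control.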

For the compound `CN(c1ccc([N+](=O)[O-])cc1OCc1ccc2ccccc2c1)S(C)(=O)=O`, the outcome in the test on SK-BR-3 [1] was inactive. For the same compound, the outcome in the test on SK-BR-3 [2] was Active. Take `CN(c1ccc([N+](=O)[O-])cc1OCc1ccccc1)S(C)(=O)=O`: the result in the test on SK-BR-3 [1] was inactive. In the test on SK-BR-3 [2], the result was Active. For `CN(c1ccc([N+](=O)[O-])cc1OCc1ccccc1-c1ccccc1)S(C)(=O)=O`, in that order: “inactive” and “Active”.

As to `CS(=O)(=O)Nc1ccc([N+](=O)[O-])cc1OCCc1ccccc1`, in the test on SK-BR-3 [2], the result was inactive. For the compound `Cc1ccc(COc2cc([N+](=O)[O-])ccc2N(C)S(C)(=O)=O)cc1`, the outcome in the test on SK-BR-3 [1] was inactive.

Take `CN(c1ccc([N+](=O)[O-])cc1OCc1ccc([N+](=O)[O-])cc1)S(C)(=O)=O`: the outcome in the test with SK-BR-3 [1] was inactive. Also, the outcome in the test with SK-BR-3 [2] was Active. For `CN(c1ccc([N+](=O)[O-])cc1OCc1ccc(F)cc1)S(C)(=O)=O`, in that order: “inactive” and “Active”.
